Results reported in paper PMC9826439 (Chemistry (Weinheim an Der Bergstrasse, Germany), 2022).

Experiments:
human cathepsin L = human cathepsin L (Homo sapiens, UniProt P07711); assay: Cathepsin L inhibition assay; type: biochemical; details: ratio of k inac/K i values
How it was run: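 Commercial human cathepsin; inactivation progress curves recorded for 60 min at five test-compound concentrations, in duplicate. pNA substrates were read at 405 nm (cuvette) and AMC substrates at λex 360/λem 460 nm. kobs came from a non-linear progress-curve fit, and kinac/Ki from a kobs vs [I] fit corrected by [S]/Km. Remaining activity was taken at 5 μM. SR is the ratio of rhodesain to cathepsin kinac/Ki.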

[1] = molecular target: rhodesain-like proteases (TbCatLs) in T. b. brucei cell lysate (Trypanosoma brucei brucei, UniProt P14658); assay: Competition profiling assay with ABP 7, T. b. brucei cell lysate; type: biochemical; details: T. b. brucei cell lysate 80 μg protein; inhibitor 0.016–10 μM, then ABP 7 5 μM
rhodesain = rhodesain (Trypanosoma brucei rhodesiense, UniProt Q95PM0); details: E-64 15 µM preincubated 37 °C 15 min, then ABP 7 15 µM
Sequence of rhodesain (Q95PM0 126-340 limits assumed): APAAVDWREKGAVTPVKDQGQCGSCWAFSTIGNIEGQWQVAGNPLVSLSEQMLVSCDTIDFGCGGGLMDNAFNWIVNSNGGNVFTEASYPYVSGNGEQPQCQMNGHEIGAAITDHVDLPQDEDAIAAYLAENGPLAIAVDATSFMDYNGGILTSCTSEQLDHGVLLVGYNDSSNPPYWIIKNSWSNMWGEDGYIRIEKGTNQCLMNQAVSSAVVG

Sequence of human cathepsin L (P07711 114-333): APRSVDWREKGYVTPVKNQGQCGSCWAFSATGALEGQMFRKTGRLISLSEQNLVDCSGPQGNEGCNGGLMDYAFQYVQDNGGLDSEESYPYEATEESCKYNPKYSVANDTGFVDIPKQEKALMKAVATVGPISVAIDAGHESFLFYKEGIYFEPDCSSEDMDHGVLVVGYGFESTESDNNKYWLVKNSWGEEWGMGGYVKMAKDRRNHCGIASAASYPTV
Sequence of rhodesain-like proteases (TbCatLs) in T. b. brucei cell lysate (P14658 126-450): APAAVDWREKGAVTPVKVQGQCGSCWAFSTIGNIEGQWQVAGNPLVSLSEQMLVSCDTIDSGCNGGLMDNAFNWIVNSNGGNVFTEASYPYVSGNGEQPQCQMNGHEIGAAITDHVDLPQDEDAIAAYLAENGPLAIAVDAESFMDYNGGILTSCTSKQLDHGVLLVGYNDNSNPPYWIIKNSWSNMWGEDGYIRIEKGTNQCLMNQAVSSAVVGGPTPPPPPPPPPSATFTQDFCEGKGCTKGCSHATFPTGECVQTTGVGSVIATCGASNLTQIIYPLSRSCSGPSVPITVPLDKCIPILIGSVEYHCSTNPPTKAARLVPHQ

| selectivity ratio (SR rhodesain/cathepsin L) (human cathepsin L) | concentration at which significantly lowered ABP 7 labeling signal was observed [1] [nM] | generation of the fluorescent rhodesain-7 adduct (rhodesain) | SMILES |
| --- | --- | --- | --- |
| 23.8 | 80 |  | Cc1ccc(C[C@H](NC(=O)OC(C)(C)C)C(=O)NC/C=C/S(=O)(=O)c2ccccc2)cc1 [Compound 2, (S,E)‐tert‐Butyl 1‐oxo‐1‐(3‐(phenylsulfonyl)allylamino)‐3‐p‐tolylpropan‐2‐ylcarbamate] |
|  |  | completely abolished | CC(C)C[C@H](NC(=O)[C@H]1O[C@@H]1C(=O)O)C(=O)NCCCCN=C(N)N [E‐64] |
